Screens deposited in PubChem BioAssay by several laboratories.
p47phox inh = p47phox (human) inhibition. hit rate 0.53% among 220,000. P14598. p47phox/p22phox peptide binding, fluorescence polarization, 2 h. inhibition, % at 24.7 µM. AID 1274;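 active = inhibition above about 30%, limit read from the data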
Hck Nef HTS = blocks Nef-activated human Hck kinase | P08631 | inhibition, % at 20 µM | Recombinant Hck-YEEI plus Nef, Z-Lyte FRET kinase assay | hit rate 0.68% among 220,000;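 active = Hck-Nef kinase inhibition above about 50%, limit read from the data; inactive = inhibition below that limit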
Target sequence (P08631 whole entry, looked up): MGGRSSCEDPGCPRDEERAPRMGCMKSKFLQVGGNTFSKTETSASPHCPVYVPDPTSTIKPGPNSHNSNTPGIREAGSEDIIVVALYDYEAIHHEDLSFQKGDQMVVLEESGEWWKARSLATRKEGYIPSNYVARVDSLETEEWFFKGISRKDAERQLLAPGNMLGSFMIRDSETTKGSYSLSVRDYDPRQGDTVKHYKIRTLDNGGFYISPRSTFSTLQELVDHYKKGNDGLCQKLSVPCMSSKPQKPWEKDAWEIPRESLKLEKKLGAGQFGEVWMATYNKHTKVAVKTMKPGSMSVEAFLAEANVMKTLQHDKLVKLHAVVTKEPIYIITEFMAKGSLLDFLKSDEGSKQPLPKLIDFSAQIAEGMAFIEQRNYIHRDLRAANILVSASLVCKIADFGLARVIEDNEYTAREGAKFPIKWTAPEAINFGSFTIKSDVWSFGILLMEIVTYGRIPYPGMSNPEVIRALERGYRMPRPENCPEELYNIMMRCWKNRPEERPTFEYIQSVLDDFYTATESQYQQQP
Arbovirus inh = blocks arbovirus infection; arbovirus infection cell-based antiviral screen; inhibition, % at 10 µM; hit rate 0.37% among 200,000; AID 1251; in the data active = inhibition above about 30%
Calb biofilm kill = mixture kills Candida albicans biofilm cells; C. albicans biofilm persisters + clotrimazole, fluorescence viability; primary screen in compound mixtures of four per well; inhibition, % at 7.6 µM; hit rate 0.02% among 120,000;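 active = inhibition above 30.3% in the primary screen of four-compound pools, then above 30% when the compound was retested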;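 also: compounds exposed to preformed 24 h biofilms for 48 h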
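System: C. albicans CAF4-2 wild-type biofilms; Medium: RPMI/MOPS medium, pH 7.0; Reagent: Clotrimazole, 50 µg/mL; Times: biofilm formation 24 h, compound exposure 48 h, 37 °C; Detection: 2-h Alamar Blue fluorescence, 535/590 nm excitation/emission; Evaluation: percent inhibition of biofilm viability.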
WT yeast gro inh = growth inhibition of WT yeast, mitochondrial fusion screen. AID 1362. mitochondrial fusion phenotypic screen, WT strain. inhibition, % at 10 µM. hit rate 2.1% among 190,000; in the data active = inhibition above about 58%; tested in S. cerevisiae
RAM inhibit = blocks the yeast RAM network; inhibition, % at 50 µM; S. cerevisiae dse1pr::URA3 reporter, 5-FOA growth OD615, 2 d; analog-sensitive cbk1-as2 kinase mutant strain; hit rate 1.8% among 190,000;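 active = inhibition above a set limit, 3 SD over mean compound inhibition, cut at about 8.4% in these data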;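 also: inhibition rescues growth on 5-FOA so higher OD means more RAM inhibition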
Numbers stand for hits; - = inactive; . = no result given; ! = a repeat was not active. Hits are enriched below; roughly 4.6% of the tested compounds scored in any of these assays.

SMILES | p47phox inh | Hck Nef HTS | Arbovirus inh | Calb biofilm kill | WT yeast gro inh | RAM inhibit
CNC(=O)c1cc2ncc(C(F)(F)F)cc2s1 | - | - | - | - | - | -
CCOC(=O)c1cc(C#N)c(SCc2cccc3ccccc23)nc1C | - | - | - | . | - | 10
CCN(CC)S(=O)(=O)c1cc(NC(=O)C(=O)c2c(-c3ccccc3)cc3ccccn23)ccc1C | - | - | - | . | - | -
CSc1nc(Sc2cccc(Cl)c2)c2ccccc2n1 | - | - | - | . | 59 | -
O=C(NCCc1ccc(Cl)cc1)Nc1cccc(Cl)c1 | - | - | - | . | 61 | -
COc1ccc([N+](=O)[O-])cc1N(CC(=O)NCCSc1ccccc1)S(C)(=O)=O | - | - | - | - | - | -
N#Cc1nc(Cc2ccccc2)oc1N1CCN(c2cccc(Cl)c2)CC1 | - | - | - | . | - | 11
COc1cccc(OCCNC(=O)c2ccccc2Sc2ccccc2C#N)c1 | - | - | - | - | - | -
COc1ccccc1NS(=O)(=O)c1cc([N+](=O)[O-])ccc1N/N=C/c1c[nH]c2ccccc12 | - | - | - | . | - | 10
O=C(Nc1nnc(-c2ccc3c(c2)OCCO3)o1)c1ccc(Cc2ccccc2)cc1 | - | - | - | . | 61.1 | -
Cc1ccc(C(=O)N/N=C\c2cccs2)cn1 | - | - | - | - | - | -
CCOC(=O)c1oc2cccc(OCC(O)CNC(C)C)c2c1C (stereo not given) | . | - | - | . | 69 | -
O=C(NC1CC1)c1ccc2c(c1)C1C3CCC(C3)C1C(c1ccccc1)N2 (stereo not given) | - | - | - | - | 71 | -
O=C(O)c1ccc(N/N=C/c2ccc(-c3cc(Cl)ccc3Cl)o2)cc1 | - | - | . | - | . | .
Cc1cc(N2CCN(c3ccccc3)CC2)nc(-c2ccccc2O)n1 | - | - | - | . | - | -
COc1cccc(-c2nnc3sc(-c4ccccc4)nn23)c1 | - | - | - | - | - | 8.9
COc1cc(/C=C(\C#N)c2ccccn2)ccc1OCc1ccccc1Cl | - | - | - | - | - | 9.7
C#CCOCCOCCOCCNc1nc(N2CCN(C(=O)[C@H](CCCCN)n3cc([C@@H](N)CO)nn3)CC2)nc(N2CCN(C(=O)[C@H](Cc3cc4ccccc4[nH]3)n3cc([C@@H](N)CC(C)C)nn3)CC2)n1 | . | - | - | - | - | -
Cc1[nH]c2ccccc2c1SCC(=O)O | - | - | - | - | - | -
CC(=O)Nc1ccc(NC(=O)/C(Cl)=C/c2ccccc2)cc1 | - | - | - | . | - | -
O=CNCC(=O)NCCc1ccc(Cl)cc1 | - | - | 37 | . | - | -
COc1ccc(-c2n[nH]c(C)c2-c2cnn(-c3ccccc3)c2)c(O)c1C | - | - | - | . | - | -
CCN(CC)Cc1c(O)ccc2c(C)c(CC(=O)OC)c(=O)oc12 | - | 73 | - | . | - | -
COc1ccccc1/C=C/C=N/NC(=O)c1cccs1 | - | - | . | - | . | .
CC1CCN(S(=O)(=O)c2cc([N+](=O)[O-])ccc2Cl)CC1 | - | - | - | - | - | -
SMILES | p47phox inh | Hck Nef HTS | Arbovirus inh | Calb biofilm kill | WT yeast gro inh | RAM inhibit
N#C/C(=C\c1ccc(C(=O)O)cc1)S(=O)(=O)c1cc(Br)ccc1Br | - | - | - | - | - | -
CSc1ccc(C#N)cc1NC(=O)c1ccccc1C | - | - | - | - | - | -
CCOCc1c(C(=O)NC2=Nc3ccccc3NC(CC)=C2C(=O)OCC)oc2ccccc12 | - | - | - | - | - | 10.3
C=CCn1c(-c2ccc([N+](=O)[O-])cc2)n[nH]c1=S | - | - | - | - | - | -
Cc1cc(C)n(CC(O)Cn2c3ccccc3c3ccccc32)n1 (stereo not given) | - | - | - | . | - | -
CCOc1ccc2c(c1)C(=NNC(=O)c1ccncc1)c1cc(OCC)ccc1-2 | - | - | - | - | - | -
CCOc1cc(/C=C2\SC(=S)N(Nc3ccccc3)C2=O)ccc1O | - | - | - | . | 68.6 | -
Cc1ccc(C(=O)CC(=O)c2cccc(F)c2)c(O)c1 | - | - | - | . | 69 | -
CN(C)c1ccc(/C=C/C(=O)c2cc(Cl)ccc2O)cc1 | 79 | - | . | - | . | .
O=C(O)CCCN1C(=O)/C(=C\c2ccco2)SC1=S | - | - | - | - | - | -
O=[N+]([O-])c1ccc(N/N=C/c2ccc[nH]2)cc1 | - | - | - | - | - | 8.9
Cc1ccc(Nc2nc(N3CCN(C)CC3)nc(N)c2[N+](=O)[O-])cc1C | - | - | - | - | 83 | -
NC(=O)CSc1nnc(C2CC2)n1-c1ccccc1 | - | - | - | . | . | -
CCN(CC)S(=O)(=O)c1cccc(C(=O)N[C@H](C(=O)O)C(C)C)c1 | 92 | - | - | . | - | -
COc1ccc(N2CCN(S(=O)(=O)c3ccc4c(c3)CCCC4)CC2)c([N+](=O)[O-])c1 | - | - | - | . | - | -
COc1ccccc1-c1noc(-c2cc(OC)c(OC)c(OC)c2)n1 | - | - | - | . | - | -
Cc1ccc(OCCNC(=O)c2cc(C(=O)NCCOc3ccc(C)cc3)cc([N+](=O)[O-])c2)cc1 | - | - | - | - | - | 8.9
Cc1ccc2nc3c(cc(C(=O)NCC4CCCO4)n3C)c(=O)n2c1 (stereo not given) | - | - | - | . | - | -
CN(C)C(=O)C1CCC(=O)N1Cc1cccs1 (stereo not given) | - | - | - | - | - | -
c1ccc(-c2ccc(-c3nc(-c4ccccn4)no3)cc2)cc1 | - | - | - | . | 78 | -
O=C(COC(=O)c1cc[n+]([O-])cc1)Nc1cccc(Cl)c1Cl | - | - | - | - | - | -
N=C(N)SCc1nc2ccccc2c(=O)n1-c1ccccc1 | - | - | 30! | - | - | -
Nc1nc(-c2cccc(Br)c2)cs1 | - | - | - | . | 71.1 | -
COc1cc(NC(=S)NCCc2ccccc2)c(OC)cc1NC(=O)C(C)C | - | - | . | - | . | .
CN1CCN(c2cc(-c3ccccc3)nc3cc(-c4ccc(F)cc4)nn23)CC1 | - | - | - | . | 84 | -
CC#CC[N+](C)(C)CCCCCCCCCCCC | - | - | - | - | 83 | -
CCCNC(=O)c1nnsc1Sc1ccc(Cl)cc1 | - | - | - | - | - | -
O=C1/C(=C/c2ccccn2)COc2ccccc21 | - | - | - | - | - | -
c1coc(-c2nc3nc4ccccc4nc3n2CC2CCCO2)c1 (stereo not given) | - | 158.7 | - | . | . | -
CC(CN1CCCCC1)OC(=O)C(C)(c1ccccc1)c1ccccc1 (stereo not given) | - | - | - | . | - | -
